M18AAP inhibitor: PfM18AAP inhibitors, malaria aminopeptidase, primary screen, biochemical, QFRET, recombinant enzyme; inhibition, % at 7.35 µM; M18 aspartyl aminopeptidase (Plasmodium falciparum 3D7); H-Glu-NHMec fluorogenic cleavage; hit rate 1.2% among 290,000;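 active = inhibition above the campaign mean inhibition over all tested compounds plus 3 SD, cut at about 28% in these data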;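 also: 0% = plate median of test compound wells and 100% = 2 mM ZnCl2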
HKDC1 inhibitor: HKDC1 hexokinase inhibitors, primary screen, biochemical, fluorescence, uHTS; Q2TB90; recombinant HKDC1, G6PDH/diaphorase resazurin coupled fluorescence; inhibition, % at 20 µM; hit rate 0.16% among 340,000;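 active = inhibition above about 35% when tested at 20 µM, limit read from the data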;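 also: plate controls were DMSO wells with enzyme for no effect and DMSO wells lacking enzyme for full effect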
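Test system: HK5 enzyme. Quantity: 5 µg/mL HK5 final. Reagent: glucose and ATP substrates. Schedule: 90 min reaction incubation at room temperature, dark. Technique: resazurin-to-resorufin fluorescence via G6PDH and diaphorase coupling, 525/613 nm. Control set: DMSO wells with and without enzyme mix.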
UBC9 SUMO inh: inhibitors of in vitro SUMOylation cascade, primary screen, biochemical, HTRF, uHTS; inhibition, % at 35 µM; AID 2006, 2009; SUMO-conjugating enzyme UBC9 (Homo sapiens), P63279; HTRF SUMOylation assay, SAE1/SAE2 + UBC9; hit rate 0.36% among 290,000; in the data active = inhibition above about 50%, passing the limit was not always enough
A3G deaminase: APOBEC3G DNA deaminase inhibitors, primary screen, biochemical, fluorescence, single-stranded DNA substrate, uHTS. AID 493012, 2011. hit rate 0.28% among 330,000. DNA dC->dU-editing enzyme APOBEC-3G (Homo sapiens), Q9HC16. inhibition, % at 20 µM. recombinant A3G, ssDNA deamination FAM/TAMRA fluorescence;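 active = inhibition of at least 40% at 20 µM, with no more than 30% in the related APOBEC3A deaminase screen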;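 also: plate controls were DMSO wells with A3G for no effect and wells lacking A3G enzyme for full effect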
Target sequence (Q9HC16 whole entry, looked up): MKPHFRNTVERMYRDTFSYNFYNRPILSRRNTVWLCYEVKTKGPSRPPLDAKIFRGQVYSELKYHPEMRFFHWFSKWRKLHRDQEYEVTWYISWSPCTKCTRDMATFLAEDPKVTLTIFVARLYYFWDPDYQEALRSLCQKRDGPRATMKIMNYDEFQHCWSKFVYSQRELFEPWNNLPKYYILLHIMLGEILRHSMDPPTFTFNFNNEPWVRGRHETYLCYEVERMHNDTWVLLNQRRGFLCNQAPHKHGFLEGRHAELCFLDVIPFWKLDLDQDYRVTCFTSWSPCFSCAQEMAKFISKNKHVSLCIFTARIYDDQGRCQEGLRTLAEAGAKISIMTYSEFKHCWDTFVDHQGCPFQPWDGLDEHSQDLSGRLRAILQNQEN
PfG6PD inh: PfG6PD enzyme inhibitors, primary screen, biochemical, fluorescence intensity, uHTS; PfGluPho enzyme, NADPH resazurin-diaphorase fluorescence; hit rate 0.78% among 350,000; glucose-6-phosphate dehydrogenase-6-phosphogluconolactonase (Plasmodium falciparum 3D7); inhibition, % at 20 µM;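 active = inhibition reaching at least a set limit at 20 µM in the primary screen, cut at about 59% in these data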;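 also: 0% = DMSO wells with substrate and 100% = DMSO wells lacking glucose-6-phosphate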
A3A deaminase: APOBEC3A ssDNA deaminase inhibitors, primary screen, selectivity assay for APOBEC3G inhibitor project, biochemical, FAM/TAMRA oligo cleavage fluorescence; inhibition, % at 20 µM; DNA dC->dU-editing enzyme APOBEC-3A (Homo sapiens), P31941; hit rate 0.41% among 330,000; recombinant A3A, FAM/TAMRA ssDNA deamination fluorescence;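 active = at least 40% inhibition at 20 µM here, with at most 30% in a related deaminase screen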;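 also: plate controls were A3A with DMSO for no effect and wells lacking A3A enzyme for full effect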
APOBEC3G confirm: APOBEC3G deaminase inhibitor retest, confirmation, biochemical, fluorescence, single-stranded DNA substrate, single concentration; shares compounds with A3G deaminase; recombinant A3G ssDNA deaminase, UDG/FAM-TAMRA fluorescence; inhibition, % at 20 µM; hit rate 72% among 890; AID 493152, 2011;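 active = inhibition reaching a set limit in any replicate at 20 µM, the limit being 80% of the first screen's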
UDG ctr A3G: E. coli UDG inhibitors, confirmation, counter-screen for APOBEC3G inhibitor project, biochemical, single concentration, fluorescence, FAM/TAMRA oligo; shares compounds with A3G deaminase; UDG counterscreen; inhibition, % at 20 µM; 710 tested, under 10 active; AID 504715, 2011;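 active = compounds giving 40% or more inhibition at 20 µM in any one of the three replicates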;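 also: plate controls were DMSO wells with UDG and oligo for no effect and DMSO wells lacking both for full effect; inhibitors lower the FAM signal released by uracil excision and alkaline cleavage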
Target sequence (P12295 whole entry, looked up): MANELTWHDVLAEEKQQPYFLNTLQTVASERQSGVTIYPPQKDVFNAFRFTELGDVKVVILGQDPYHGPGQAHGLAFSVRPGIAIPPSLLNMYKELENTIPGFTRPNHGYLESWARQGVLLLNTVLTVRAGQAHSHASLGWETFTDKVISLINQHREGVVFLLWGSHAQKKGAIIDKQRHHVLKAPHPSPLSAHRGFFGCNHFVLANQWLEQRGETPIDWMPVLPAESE
The depositor's hits bear a star; ! = not confirmed by another sample. Compounds with a hit are over-represented: about 2.4% of the library has one in this group of screens.

For Cc1ccc(C(=O)NNC(=S)NC(=O)COc2ccccc2)cc1 the results were M18AAP inhibitor 9, HKDC1 inhibitor -14, UBC9 SUMO inh -4, A3G deaminase 53*, PfG6PD inh -25, A3A deaminase -4, APOBEC3G confirm 50* and UDG ctr A3G -4.
N#Cc1c(N)nc2c(c1-c1cccnc1)CCCCC2 was read as M18AAP inhibitor -1, HKDC1 inhibitor -3, UBC9 SUMO inh 7, A3G deaminase -6, PfG6PD inh -13 and A3A deaminase -1.
For COc1cccc2c(C)nc(Nc3nc(CSc4nnc(C)s4)cc(=O)[nH]3)nc12 the results were M18AAP inhibitor -7, HKDC1 inhibitor 0, UBC9 SUMO inh -5, A3G deaminase 41*, PfG6PD inh -4, A3A deaminase 25 and APOBEC3G confirm 5.
For CCn1c(-c2csc(C(C)C)c2)n[nH]c1=S the results were M18AAP inhibitor 9, HKDC1 inhibitor -5, UBC9 SUMO inh 14, A3G deaminase 51*, PfG6PD inh 25, A3A deaminase 2 and APOBEC3G confirm 0.
For CCCOc1ccc(/C=C/C(=O)Nc2ccc([N+](=O)[O-])cc2)cc1 the results were M18AAP inhibitor -3, HKDC1 inhibitor 0, UBC9 SUMO inh 11, A3G deaminase -8, PfG6PD inh 24 and A3A deaminase -1.
`COc1ccc(OC)c(C(=O)c2coc3ccc(OC(C)=O)cc23)c1` gave M18AAP inhibitor -6, HKDC1 inhibitor -3, UBC9 SUMO inh 15, A3G deaminase 79*, PfG6PD inh -12, A3A deaminase 1 and APOBEC3G confirm -2.
O=[N+]([O-])c1ccc(NC(=S)NCCc2ccc(Cl)cc2)cc1 was read as M18AAP inhibitor 3, HKDC1 inhibitor 2, UBC9 SUMO inh 1, A3G deaminase -4, PfG6PD inh 25 and A3A deaminase -4.
`O=[N+]([O-])c1ccc(N2CCN(C(=S)c3cccc([N+](=O)[O-])c3)CC2)cc1` gave M18AAP inhibitor 10, HKDC1 inhibitor -16, UBC9 SUMO inh 25, A3G deaminase 66*, PfG6PD inh 68*, A3A deaminase 1, APOBEC3G confirm 70* and UDG ctr A3G -2.
For Cc1cc(=O)oc2cc(NC(=O)C3CCCC3)ccc12 the results were M18AAP inhibitor 4, HKDC1 inhibitor 2, UBC9 SUMO inh 15, A3G deaminase 57*, PfG6PD inh 2, A3A deaminase -2, APOBEC3G confirm 4 and UDG ctr A3G 4.
Screening CCOC(=O)C(Cc1ccc(OC)c([N+](=O)[O-])c1)NC(=O)CCC(=O)Nc1ccc(OC)cc1 (stereo unspecified) returned M18AAP inhibitor -3, HKDC1 inhibitor -5, UBC9 SUMO inh -4, A3G deaminase -5, PfG6PD inh -1 and A3A deaminase -2.
COC(=O)c1sc(NC(=O)c2c(F)cccc2F)c(C#N)c1C was read as M18AAP inhibitor 2, HKDC1 inhibitor -2, UBC9 SUMO inh 6, A3G deaminase -5, PfG6PD inh -20 and A3A deaminase 1.
Screening O=C(CN1CCCC1)OCCCC1CCCCC1 returned M18AAP inhibitor -10, HKDC1 inhibitor -5, UBC9 SUMO inh 7, A3G deaminase -2, PfG6PD inh 8 and A3A deaminase -3.
Cc1nc(C)c2c(=O)cc(-c3ccccc3)[nH]c2n1 was read as M18AAP inhibitor -7, HKDC1 inhibitor -4, UBC9 SUMO inh 19, A3G deaminase -1, PfG6PD inh 3 and A3A deaminase 1.
Screening CCCc1ccc(-c2ccc(/C=C/C(=O)O)cc2)nc1 returned M18AAP inhibitor 9, HKDC1 inhibitor -1, UBC9 SUMO inh 4 and PfG6PD inh -7.
For Cc1ccc(-c2c(C(=O)N/N=C/c3ccoc3)nnn2-c2nonc2N)cc1 the results were M18AAP inhibitor -7, HKDC1 inhibitor -2, A3G deaminase 0, PfG6PD inh 28 and A3A deaminase 0.
For CCC1C(=O)N(c2nc(C)cc(C)n2)N=C1C (stereo unspecified) the results were M18AAP inhibitor 0, HKDC1 inhibitor -8, UBC9 SUMO inh 7, A3G deaminase -8, PfG6PD inh -30 and A3A deaminase -2.
For O=C1CCC(C(=O)Nc2cccc(S(=O)(=O)Nc3ccccc3F)c2)=NN1 the results were HKDC1 inhibitor -37, A3G deaminase 73*, PfG6PD inh 92*, A3A deaminase 5, APOBEC3G confirm 63* and UDG ctr A3G 3.
O=[N+]([O-])c1ccc(/C=N/n2c(-c3cccnc3)n[nH]c2=S)cc1 was read as M18AAP inhibitor 6, HKDC1 inhibitor -7, UBC9 SUMO inh 13, A3G deaminase 63*, PfG6PD inh 30, A3A deaminase -6, APOBEC3G confirm 62* and UDG ctr A3G -3.
`CCN(CCNC(=O)C1CCC(=O)N1Cc1ccc(C)cc1)c1ccccc1` (stereo unspecified) gave M18AAP inhibitor 5, HKDC1 inhibitor -6, UBC9 SUMO inh -14, A3G deaminase -6, PfG6PD inh -3 and A3A deaminase -1.
Screening Cc1ccc(OC(=O)c2sc(Cl)nc2C)cc1C returned M18AAP inhibitor -4, HKDC1 inhibitor 10, UBC9 SUMO inh -9, A3G deaminase 54*, PfG6PD inh -6, A3A deaminase 0, APOBEC3G confirm -1 and UDG ctr A3G -1.
Screening Cc1nn(CCc2nn[nH]n2)c2nc(C(F)(F)F)cc(C(F)(F)F)c12 returned M18AAP inhibitor -2, HKDC1 inhibitor 12, UBC9 SUMO inh 25, A3G deaminase 0, PfG6PD inh -19 and A3A deaminase 5.
For COCCCC/C(=N\OCCN)c1ccc(C(F)(F)F)cc1 the results were M18AAP inhibitor 0, HKDC1 inhibitor 1, UBC9 SUMO inh 22, A3G deaminase 81*!, PfG6PD inh -21, A3A deaminase 0, APOBEC3G confirm -6 and UDG ctr A3G 0.

Compound activity (PubChem BioAssay)
